In ChEMBL document CHEMBL1147807, “Identification of 2-acylaminothiophene-3-carboxamides as potent inhibitors of FLT3” (Bioorg Med Chem Lett, 2006):

How the values were obtained:
[1] = target: Tyrosine-protein kinase Lyn (Homo sapiens) (UniProt P07948); test: Inhibition of human Lyn at 3 uM in presence of 10 uM ATP
Outline: (§1)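 Selectivity panel run at a single compound concentration of 3 µM with 10 µM ATP. Read-out is % inhibition of each kinase. Values are averages of duplicate experiments.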

[2] = target: RAF proto-oncogene serine/threonine-protein kinase (Homo sapiens) (UniProt P04049); test: Inhibition of human c-RAF at 3 uM in presence of 10 uM ATP; outline: as §1
Chain of RAF proto-oncogene serine/threonine-protein kinase (Homo sapiens) (P04049 whole entry): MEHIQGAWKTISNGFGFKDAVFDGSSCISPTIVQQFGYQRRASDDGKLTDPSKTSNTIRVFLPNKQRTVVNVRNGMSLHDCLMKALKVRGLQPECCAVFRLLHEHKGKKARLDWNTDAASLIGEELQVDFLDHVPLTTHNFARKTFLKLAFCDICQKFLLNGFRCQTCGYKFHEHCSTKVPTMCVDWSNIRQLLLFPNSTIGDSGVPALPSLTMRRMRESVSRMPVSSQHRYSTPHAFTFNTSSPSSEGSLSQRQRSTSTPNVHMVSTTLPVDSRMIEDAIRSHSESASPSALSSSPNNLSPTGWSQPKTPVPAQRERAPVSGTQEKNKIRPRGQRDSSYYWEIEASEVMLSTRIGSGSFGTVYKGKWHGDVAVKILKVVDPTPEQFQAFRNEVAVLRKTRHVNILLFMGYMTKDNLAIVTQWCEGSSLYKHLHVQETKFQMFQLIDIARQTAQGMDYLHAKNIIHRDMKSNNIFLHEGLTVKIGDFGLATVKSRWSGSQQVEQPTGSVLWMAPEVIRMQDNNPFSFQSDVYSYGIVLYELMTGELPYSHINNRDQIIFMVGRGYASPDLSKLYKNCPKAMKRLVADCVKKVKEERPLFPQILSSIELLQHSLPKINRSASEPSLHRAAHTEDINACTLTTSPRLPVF

[3] = target: Tyrosine-protein kinase BTK (Homo sapiens) (UniProt Q06187); test: Inhibition of human BTK kinase at 3 uM in presence of 10 uM ATP; outline: as §1
Chain of Tyrosine-protein kinase BTK (Homo sapiens) (Q06187 whole entry): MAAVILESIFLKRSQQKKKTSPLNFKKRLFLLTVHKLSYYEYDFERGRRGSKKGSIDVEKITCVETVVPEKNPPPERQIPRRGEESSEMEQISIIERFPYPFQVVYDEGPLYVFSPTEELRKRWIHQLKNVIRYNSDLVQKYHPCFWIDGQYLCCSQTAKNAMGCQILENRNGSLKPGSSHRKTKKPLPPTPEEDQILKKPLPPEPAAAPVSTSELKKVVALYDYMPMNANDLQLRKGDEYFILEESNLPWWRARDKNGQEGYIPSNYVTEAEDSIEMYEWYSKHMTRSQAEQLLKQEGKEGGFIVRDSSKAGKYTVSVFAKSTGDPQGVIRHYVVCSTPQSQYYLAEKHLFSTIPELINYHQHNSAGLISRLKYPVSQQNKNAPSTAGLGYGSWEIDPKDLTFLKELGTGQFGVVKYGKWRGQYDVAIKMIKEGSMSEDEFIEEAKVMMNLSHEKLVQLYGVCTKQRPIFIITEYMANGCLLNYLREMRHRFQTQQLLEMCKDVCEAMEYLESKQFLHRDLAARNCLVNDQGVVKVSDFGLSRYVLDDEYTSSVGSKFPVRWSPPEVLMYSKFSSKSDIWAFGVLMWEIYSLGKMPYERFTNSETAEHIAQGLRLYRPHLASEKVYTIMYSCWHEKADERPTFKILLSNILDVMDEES

[4] = target: Cyclin-dependent kinase 7/ cyclin H (Homo sapiens) (UniProt P51946+P50613); test: Inhibition of human CDK7/cyclin H/MAT1 at 3 uM in presence of 10 uM ATP; type: protein-complex assay; outline: as §1
[5] = target: T1, Serine/threonine-protein kinase D1 (Homo sapiens) (UniProt Q15139); test: Inhibition of human PKC mu at 3 uM in presence of 10 uM ATP; outline: as §1
T1 sequence (whole entry): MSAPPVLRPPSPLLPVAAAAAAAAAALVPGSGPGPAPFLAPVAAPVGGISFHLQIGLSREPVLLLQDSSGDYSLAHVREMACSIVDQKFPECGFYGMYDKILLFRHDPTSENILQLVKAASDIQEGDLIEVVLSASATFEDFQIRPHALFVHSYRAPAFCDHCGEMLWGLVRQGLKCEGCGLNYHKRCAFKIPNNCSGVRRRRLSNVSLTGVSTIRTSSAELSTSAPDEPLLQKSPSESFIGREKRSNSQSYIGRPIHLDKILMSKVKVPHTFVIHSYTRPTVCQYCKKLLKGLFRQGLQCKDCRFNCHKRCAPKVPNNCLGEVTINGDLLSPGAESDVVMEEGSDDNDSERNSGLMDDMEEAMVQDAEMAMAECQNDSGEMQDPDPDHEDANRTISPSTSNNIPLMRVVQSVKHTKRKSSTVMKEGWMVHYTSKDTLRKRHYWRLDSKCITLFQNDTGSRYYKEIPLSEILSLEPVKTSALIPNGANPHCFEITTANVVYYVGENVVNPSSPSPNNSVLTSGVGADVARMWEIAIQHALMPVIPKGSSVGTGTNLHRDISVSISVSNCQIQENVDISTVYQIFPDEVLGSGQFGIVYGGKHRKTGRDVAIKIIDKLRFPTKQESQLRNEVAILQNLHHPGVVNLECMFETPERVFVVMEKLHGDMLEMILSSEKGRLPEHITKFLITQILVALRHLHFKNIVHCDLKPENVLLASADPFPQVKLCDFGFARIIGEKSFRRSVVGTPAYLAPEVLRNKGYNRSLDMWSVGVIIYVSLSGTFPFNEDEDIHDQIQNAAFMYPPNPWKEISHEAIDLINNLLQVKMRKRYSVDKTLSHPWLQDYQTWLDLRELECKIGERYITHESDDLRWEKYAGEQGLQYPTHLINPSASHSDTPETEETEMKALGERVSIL

[6] = target: BDNF/NT-3 growth factors receptor (Homo sapiens) (UniProt Q16620); test: Inhibition of human TrkB at 3 uM in presence of 10 uM ATP; outline: as §1
Chain of BDNF/NT-3 growth factors receptor (Homo sapiens) (Q16620 32-822 limits assumed): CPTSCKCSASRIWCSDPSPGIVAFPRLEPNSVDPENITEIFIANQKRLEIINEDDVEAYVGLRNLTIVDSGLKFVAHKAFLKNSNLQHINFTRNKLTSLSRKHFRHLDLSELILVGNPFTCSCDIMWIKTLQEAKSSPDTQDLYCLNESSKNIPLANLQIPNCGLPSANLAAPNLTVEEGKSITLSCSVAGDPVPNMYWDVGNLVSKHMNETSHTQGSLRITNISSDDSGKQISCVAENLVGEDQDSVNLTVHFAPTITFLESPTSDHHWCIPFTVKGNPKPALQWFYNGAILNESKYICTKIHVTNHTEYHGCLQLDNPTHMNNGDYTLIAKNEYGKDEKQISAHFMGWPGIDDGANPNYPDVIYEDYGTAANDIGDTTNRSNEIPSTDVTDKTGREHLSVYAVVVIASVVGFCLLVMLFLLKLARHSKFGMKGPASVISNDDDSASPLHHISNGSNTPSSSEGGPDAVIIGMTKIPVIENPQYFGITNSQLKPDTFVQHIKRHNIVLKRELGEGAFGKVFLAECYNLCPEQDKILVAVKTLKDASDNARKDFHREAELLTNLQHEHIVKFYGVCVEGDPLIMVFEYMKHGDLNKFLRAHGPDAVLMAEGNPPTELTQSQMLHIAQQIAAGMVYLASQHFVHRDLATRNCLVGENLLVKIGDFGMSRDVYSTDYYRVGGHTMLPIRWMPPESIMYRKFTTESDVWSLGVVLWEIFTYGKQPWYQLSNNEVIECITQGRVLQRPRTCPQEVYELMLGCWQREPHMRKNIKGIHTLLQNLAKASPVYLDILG

MV4-11 = test: Antiproliferative activity against human MV4-11 cells
[7] = target: T2, Serine/threonine-protein kinase Chk1 (Homo sapiens) (UniProt O14757); test: Inhibition of human CHK1 at 3 uM in presence of 10 uM ATP; outline: as §1
T2 sequence (whole entry): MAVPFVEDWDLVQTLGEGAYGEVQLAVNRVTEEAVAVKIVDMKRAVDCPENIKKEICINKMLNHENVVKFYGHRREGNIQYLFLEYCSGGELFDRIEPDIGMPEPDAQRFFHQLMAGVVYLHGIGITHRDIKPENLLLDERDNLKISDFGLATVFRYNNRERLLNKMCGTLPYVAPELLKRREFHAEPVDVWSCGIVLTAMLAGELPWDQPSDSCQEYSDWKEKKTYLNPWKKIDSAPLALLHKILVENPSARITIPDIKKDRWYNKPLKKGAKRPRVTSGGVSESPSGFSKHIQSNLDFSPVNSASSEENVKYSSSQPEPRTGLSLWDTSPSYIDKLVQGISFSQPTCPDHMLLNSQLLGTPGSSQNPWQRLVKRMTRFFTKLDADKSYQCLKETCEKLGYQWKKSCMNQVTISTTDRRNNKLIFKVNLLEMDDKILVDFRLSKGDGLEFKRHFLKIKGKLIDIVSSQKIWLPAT

[8] = target: T3, Serine/threonine-protein kinase D2 (Homo sapiens) (UniProt Q9BZL6); test: Inhibition of human PKD2 at 3 uM in presence of 10 uM ATP; outline: as §1
T3 sequence (whole entry): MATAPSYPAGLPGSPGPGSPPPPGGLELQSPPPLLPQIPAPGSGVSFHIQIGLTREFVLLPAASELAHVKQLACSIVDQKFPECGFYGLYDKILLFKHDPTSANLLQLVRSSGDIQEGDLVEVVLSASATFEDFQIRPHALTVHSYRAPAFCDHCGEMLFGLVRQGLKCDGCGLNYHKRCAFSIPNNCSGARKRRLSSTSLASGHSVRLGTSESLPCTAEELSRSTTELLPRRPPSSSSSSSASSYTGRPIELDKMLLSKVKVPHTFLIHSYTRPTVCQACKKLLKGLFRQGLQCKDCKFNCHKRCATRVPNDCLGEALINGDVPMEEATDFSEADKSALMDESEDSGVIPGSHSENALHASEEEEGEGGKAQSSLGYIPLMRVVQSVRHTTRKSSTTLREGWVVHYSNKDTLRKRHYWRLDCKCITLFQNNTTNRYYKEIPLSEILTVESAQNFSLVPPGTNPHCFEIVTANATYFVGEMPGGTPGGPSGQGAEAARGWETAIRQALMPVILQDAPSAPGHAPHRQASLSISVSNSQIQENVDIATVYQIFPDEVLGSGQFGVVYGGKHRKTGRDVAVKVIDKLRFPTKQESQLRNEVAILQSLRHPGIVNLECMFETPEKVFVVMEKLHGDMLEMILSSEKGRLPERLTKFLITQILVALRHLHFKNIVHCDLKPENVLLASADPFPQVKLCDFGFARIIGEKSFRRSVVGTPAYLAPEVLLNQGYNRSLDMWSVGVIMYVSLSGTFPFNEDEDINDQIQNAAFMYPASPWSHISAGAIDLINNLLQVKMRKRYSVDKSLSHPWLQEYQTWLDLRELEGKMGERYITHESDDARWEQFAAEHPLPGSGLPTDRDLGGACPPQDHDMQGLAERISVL

[9] = target: Glycogen synthase kinase-3 beta (Homo sapiens) (UniProt P49841); test: Inhibition of human GSK3-beta at 3 uM in presence of 10 uM ATP; outline: as §1
Chain of Glycogen synthase kinase-3 beta (Homo sapiens) (P49841 whole entry, looked up): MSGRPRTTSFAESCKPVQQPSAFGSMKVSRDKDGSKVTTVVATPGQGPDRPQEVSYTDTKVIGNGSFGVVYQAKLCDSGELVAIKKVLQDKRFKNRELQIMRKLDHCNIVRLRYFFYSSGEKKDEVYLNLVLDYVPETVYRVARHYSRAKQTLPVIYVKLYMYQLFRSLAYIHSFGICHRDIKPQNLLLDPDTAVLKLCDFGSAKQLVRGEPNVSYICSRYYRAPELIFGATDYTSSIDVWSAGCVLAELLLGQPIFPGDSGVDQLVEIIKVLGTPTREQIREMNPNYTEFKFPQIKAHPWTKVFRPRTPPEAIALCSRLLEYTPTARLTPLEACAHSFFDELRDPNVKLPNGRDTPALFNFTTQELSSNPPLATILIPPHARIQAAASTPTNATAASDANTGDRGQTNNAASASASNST

Chain of Tyrosine-protein kinase Lyn (Homo sapiens) (P07948 2-512 limits assumed): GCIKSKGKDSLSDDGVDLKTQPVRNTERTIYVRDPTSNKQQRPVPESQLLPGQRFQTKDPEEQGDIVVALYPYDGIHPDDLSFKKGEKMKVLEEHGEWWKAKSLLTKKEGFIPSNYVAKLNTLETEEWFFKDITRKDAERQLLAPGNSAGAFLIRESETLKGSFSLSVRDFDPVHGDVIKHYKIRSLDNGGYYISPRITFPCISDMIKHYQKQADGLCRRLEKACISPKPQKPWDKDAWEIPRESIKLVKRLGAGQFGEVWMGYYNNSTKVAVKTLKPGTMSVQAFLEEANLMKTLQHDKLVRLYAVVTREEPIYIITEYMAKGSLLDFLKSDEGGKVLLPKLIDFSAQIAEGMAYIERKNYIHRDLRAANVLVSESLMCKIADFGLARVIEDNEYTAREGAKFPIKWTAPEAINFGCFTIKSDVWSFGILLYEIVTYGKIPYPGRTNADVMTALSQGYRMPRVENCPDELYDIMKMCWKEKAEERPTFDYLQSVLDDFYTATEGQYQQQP

Work on `COc1ccc(C(=O)Nc2sc3c(c2C(N)=O)CCCC3)cc1OC` yielded an inhibition [1] of 21%, an inhibition [2] of -1% and an inhibition [3] of 14%. The inhibition [4] was -1%, the inhibition [5] was 3% and the inhibition [6] was 39%. It also gave an IC50 (MV4-11) of 340 nM, an inhibition [7] of -7% and an inhibition [8] of -7%. The inhibition [9] was -2%.
